# From PubChem BioAssay
# Hits are enriched below; roughly 0.9% of the tested compounds scored in any of these assays.
# RGS8-Gao – regulators of human RGS8-Galphao interaction; multiplexed bead flow cytometry, RGS8-Galphao binding; actives lie on both sides; response (percent of control binding), % at 10 µM; actives 0.34% (n = 220,000); AID 1423; in the data active = response below about 60% or above about 140%; inactive = in between;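 also: Galphao activated as the GDP aluminium fluoride complex binding bead-coupled RGS8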
# RGS16-Gao HTS – RGS16-Galphao interaction regulator (human) | actives 0.38% (n = 220,000) | O15492+P09471 | bead-based flow cytometry RGS16-Galphao binding, fluorescence; actives lie on both sides | AID 1441 | binding response (% of control), % at 10 µM; call rule not given here;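 also: Galphao activated by GDP with aluminum fluoride before binding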
# RGS4-Gao reg – human RGS4-Galphao interaction regulation | Multiplexed bead flow cytometry, RGS4-Galphao binding; actives lie on both sides | AID 1415 | binding response (% of control), % at 10 µM | actives 0.33% (n = 220,000); in the data active = binding response below about 49% or above about 150%; inactive = in between;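 also: fluorescent Galphao activated with aluminum fluoride binding bead-coupled RGS4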
# RGS7-Gao – modulates binding of RGS7 to human Galphao. Multiplexed bead flow cytometry; actives lie on both sides. binding response (% of control), % at 10 µM. actives 0.35% (n = 220,000). AID 1439; in the data active = binding response below about 49% or above about 150%; inconclusive = no clear call, values can overlap the other calls; inactive = in between;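 also: fluorescent Galphao held in activated GDP-AlF4 state binding bead-coupled RGS7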
# ABCB1 inh – human ABCB1 inhibition, ABCG2 as counter-screen; CCRF-Adr cells, JC-1 efflux, flow cytometry; inhibition, % at 6.6 µM; actives 0.067% (n = 190,000); in the data active = inhibition above about 40%;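 also: 0% = vehicle and 100% = reference inhibitor; higher value means more JC-1 retained so stronger ABCB1 efflux block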
# Target sequence (P08183 whole entry, looked up): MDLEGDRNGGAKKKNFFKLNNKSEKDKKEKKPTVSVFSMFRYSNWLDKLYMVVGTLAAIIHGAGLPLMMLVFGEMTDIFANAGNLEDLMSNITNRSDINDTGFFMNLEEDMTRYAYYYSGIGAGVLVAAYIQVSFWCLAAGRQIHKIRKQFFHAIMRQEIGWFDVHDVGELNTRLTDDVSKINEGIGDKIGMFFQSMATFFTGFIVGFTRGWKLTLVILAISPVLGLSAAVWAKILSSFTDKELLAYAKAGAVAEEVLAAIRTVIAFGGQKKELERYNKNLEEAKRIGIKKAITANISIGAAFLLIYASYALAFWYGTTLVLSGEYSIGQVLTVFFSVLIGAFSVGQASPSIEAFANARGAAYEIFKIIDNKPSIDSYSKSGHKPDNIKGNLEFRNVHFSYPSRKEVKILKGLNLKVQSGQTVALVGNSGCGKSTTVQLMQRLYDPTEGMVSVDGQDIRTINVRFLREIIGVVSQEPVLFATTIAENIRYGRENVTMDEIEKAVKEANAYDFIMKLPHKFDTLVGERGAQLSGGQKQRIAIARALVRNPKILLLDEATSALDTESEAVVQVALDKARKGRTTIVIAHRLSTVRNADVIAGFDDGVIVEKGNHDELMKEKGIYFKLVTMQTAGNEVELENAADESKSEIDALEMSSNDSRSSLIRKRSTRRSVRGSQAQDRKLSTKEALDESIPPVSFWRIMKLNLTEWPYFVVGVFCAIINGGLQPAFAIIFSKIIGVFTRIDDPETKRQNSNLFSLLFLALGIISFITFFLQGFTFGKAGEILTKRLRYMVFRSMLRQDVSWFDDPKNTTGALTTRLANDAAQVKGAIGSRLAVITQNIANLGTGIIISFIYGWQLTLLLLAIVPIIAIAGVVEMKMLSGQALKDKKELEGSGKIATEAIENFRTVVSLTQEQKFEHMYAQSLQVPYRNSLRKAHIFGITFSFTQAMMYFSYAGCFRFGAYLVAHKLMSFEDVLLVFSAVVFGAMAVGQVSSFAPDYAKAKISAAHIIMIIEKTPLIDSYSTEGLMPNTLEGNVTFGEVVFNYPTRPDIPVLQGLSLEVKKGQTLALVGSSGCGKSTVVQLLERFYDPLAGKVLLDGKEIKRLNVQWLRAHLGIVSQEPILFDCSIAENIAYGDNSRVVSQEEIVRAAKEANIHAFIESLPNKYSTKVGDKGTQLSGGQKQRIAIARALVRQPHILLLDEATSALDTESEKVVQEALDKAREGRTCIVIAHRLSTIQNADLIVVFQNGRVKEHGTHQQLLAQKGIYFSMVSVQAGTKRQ
# ABCG2 block – inhibitors of human ABCG2 transporter, ABCB1 counter-screen; Q9UNQ0; IgMXP3 cells, JC-1 efflux, flow cytometry; inhibition, % at 6.6 µM; actives 0.1% (n = 190,000); AID 1325;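 active = inhibition above 80%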;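 also: 0% = DMSO and 100% = nicardipine control wells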
#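 Read-out basis: Efflux inhibition in percent versus controls | Test system: ABCG2 IgMXP3 and barcoded ABCB1 CCRF-Adr cell mix | Quantity: 3 million cells/mL in well | Schedule: 10 min at 25 °C | Control set: Nicardipine as high control, DMSO as low control | Reagent: JC-1 as fluorescent efflux pump substrate | Signal: Flow cytometry of retained JC-1 fluorescence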
# ABCB1 single pt – confirmation of human ABCB1 transporter inhibitors, ABCG2 counter-screen; CCRF-Adr cells, JC-1 efflux, flow cytometry; actives 7% (n = 270); inhibition, % at 6.6 µM; AID 1451; shares compounds with ABCG2 block;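 active = inhibition of pump activity above 50%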;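 also: 0% = DMSO and 100% = nicardipine full pump inhibition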
# ABCG2 single pt – confirmation of human ABCG2 transporter inhibitors, ABCB1 counter-screen. shares compounds with ABCG2 block. IgMXP3 cells, JC-1 efflux, flow cytometry. inhibition, % at 6.6 µM. actives 6% (n = 270);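 active = inhibition above 50%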;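 also: 0% = DMSO wells and 100% = nicardipine pump inhibitor wells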
# IgMXP3 fluor – compound fluoresces at 488/530 nm in IgMXP3 cells; compound autofluorescence 488/530 nm, flow; active compounds read high; shares compounds with ABCG2 block; fluorescence at 6.6 µM; actives 30% (n = 270); AID 1480;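 active = fluorescence in ABCG2-expressing cells above the plate's control-well mean plus 3 SD, cut at about 15 in these data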;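 also: median cell fluorescence with compound minus that of DMSO-treated control cells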
# CCRF autofluor – CCRF-Adr autofluorescence flag for ABCB1 confirmation | actives 30% (n = 270) | CCRF-Adr cells, compound autofluorescence 488/530 nm, flow cytometry; active compounds read high | shares compounds with ABCG2 block | fluorescence at 6.6 µM;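 active = fluorescence beyond the plate control mean plus 3 SD, with a fluorescence-to-maximum score over 2, cut at about 25 in these data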
# The depositor's hits bear a star; ? = inconclusive; nt = not tested or not shown; [ ] = dose if it differs, or a comment.
SMILES,RGS8-Gao,RGS16-Gao HTS,RGS4-Gao reg,RGS7-Gao,ABCB1 inh,ABCG2 block,others
O=C(NC1CC1)c1ccc2c(c1)C1C3CCC(C3)C1C(c1ccccc1)N2 (configuration not stated),77.9,44.3,95.2,97.6,2.6,2.1,
Cc1ccc(NC(=S)N2CCCCC2)cc1C,98.3,101.0,102.1,?,nt,nt,
O=S(=O)(c1ccc(Br)cc1)N1CCN(c2cc(-c3ccccc3)nc3ncnn23)CC1,101.2,102.4,101.5,101.1,59.9*,52.2,ABCB1 single pt=36.9;ABCG2 single pt=23.0;IgMXP3 fluor=3.51;CCRF autofluor=7.16
Cc1ccc2cc3cc(C(=O)N4CCN(C(=O)c5ccco5)CC4)sc3nc2c1,101.7,96.6,100.1,100.2,0.7,1.3,
COc1ccc(N2CCN(C(=O)C3CCC(Cn4c(=S)[nH]c5ccccc5c4=O)CC3)CC2)cc1 (configuration not stated),102.1,103.3,101.3,101.1,40.9*,33.8,ABCB1 single pt=34.2;ABCG2 single pt=23.4;IgMXP3 fluor=2.06;CCRF autofluor=9.46
N#CC1=C2Sc3ccccc3N2CCCC1=O,99.5,94.8,102.0,103.0,0.0,0.8,
Cc1ccc(N=Cc2c(O)n(-c3nccs3)c(=O)c3ccccc23)cc1,99.2,98.8,97.3,104.2,41.3*,73.4,ABCB1 single pt=4.6;ABCG2 single pt=36.8;IgMXP3 fluor=-0.29;CCRF autofluor=8.76
CC(=O)Nc1nc(COc2ccccc2)cs1,97.3,96.4,101.2,99.0,0.4,2.1,
CC1Cc2ccccc2N1C(=O)Cc1cccs1 (configuration not stated),101.2,101.0,101.0,101.8,0.6,2.0,
O=C1c2ccncc2C(=O)N1CO,8.6*,-19.9*,-31.1*,-10.4*,0.9,3.4,
COc1ccc(CCNCC2C(Oc3ccc(Cl)cc3)C(=O)N2c2ccccc2C)cc1OC (configuration not stated),100.4,92.5,98.4,93.9,53.1*,18.6,ABCB1 single pt=30.8;ABCG2 single pt=36.6;IgMXP3 fluor=5.11;CCRF autofluor=5.81
c1ccc(Cn2nnc3c(NCCN4CCOCC4)ncnc32)cc1,119.0,137.1,113.9,117.7,-0.7,-0.2,
COCCNS(=O)(=O)c1ccc(OCC(=O)OC)c(Cl)c1,98.8,95.5,100.2,98.3,-0.2,0.7,
CCOC(=O)c1[nH]cnc1C(=O)Nc1ccccc1OC,106.3,110.4,99.9,99.9,1.1,19.0,
COCCN1C(=O)c2ccccc2C(C(=O)NCc2ccco2)C1c1c[nH]c2ccccc12 (configuration not stated),97.0,99.2,98.6,101.2,1.2,17.1,
O=S(=O)(O)c1nc2ccccc2n1Cc1ccccc1,98.6,98.0,97.0,99.5,0.2,1.1,
O=C(O)COc1ccccc1/C=N/NC(=O)CSc1nnc(SCc2cccc3ccccc23)s1,100.2,97.3,92.3,?,nt,nt,
O=C(O)CCN1C(=O)c2ccncc2C1=O,101.3,101.8,97.9,100.3,0.0,1.1,
c1ccc(-c2nnsc2-c2ncc[nH]2)cc1,115.2,117.9,115.2,?,-0.4,-0.5,
COc1ccc(C2C3=C(CCCC3=O)Nc3ccc4ncccc4c32)cc1OC (configuration not stated),98.2,98.2,99.0,111.1,63.0*,0.0,ABCB1 single pt=4.8;ABCG2 single pt=16.2;IgMXP3 fluor=0.96;CCRF autofluor=10.2
Cc1ccc(/C=C2\CCC3=C2OC(N)=C(C#N)C3c2ccc(C)cc2)cc1 (configuration not stated),104.6,118.1,116.6,116.9,56.2*,85.3*,ABCB1 single pt=-0.8;ABCG2 single pt=10.2;IgMXP3 fluor=65.5*;CCRF autofluor=87.1*
CC1Cc2ccccc2N1C(=O)CCS(=O)(=O)c1cccs1 (configuration not stated),147.7*[activator],634.1,222.1*[activator],322.5*[activator],0.4,2.3,
CC(=O)c1c(C)[nH]c(C(=O)OCC(=O)Nc2cc(Cl)ccc2[N+](=O)[O-])c1C,101.1,101.0,101.5,98.3,6.2,9.0,ABCB1 single pt=9.1;ABCG2 single pt=34.1;IgMXP3 fluor=4.51;CCRF autofluor=11.7
CCN(C(=O)CSc1ccc2ccccc2n1)C1CCS(=O)(=O)C1 (configuration not stated),103.8,108.9,104.5,102.6,-1.6,-1.5,
O=C(c1cccc(F)c1)N1CCCN(C(=O)c2cccc(F)c2)CC1,98.2,100.6,99.5,98.1,1.8,4.6,
SMILES,RGS8-Gao,RGS16-Gao HTS,RGS4-Gao reg,RGS7-Gao,ABCB1 inh,ABCG2 block,others
O=C1S/C(=C\c2ccc(N3CCOCC3)o2)C(=O)N1Cc1c(F)cccc1Cl,83.3,100.1,110.3,109.4,7.8,132.2*,
COc1nc(Nc2ccc(C(C)=O)cc2)nc(OC)n1,93.6,239.3,187.9*[activator],149.4,0.5,2.8,
Cc1c(C#N)c(NC(=O)CCl)n(Cc2ccc(F)cc2)c1C,99.7,98.5,99.8,97.2,45.2*,12.1,ABCB1 single pt=1.2;ABCG2 single pt=0.7;IgMXP3 fluor=4.86;CCRF autofluor=8.56
CCc1ccc2oc(-c3ccc(OC)cc3)cc(=Nc3c(C)n(C)n(-c4ccccc4)c3=O)c2c1,101.4,104.1,99.5,104.5,44.4*,96.9*,ABCB1 single pt=28.1;ABCG2 single pt=40.7;IgMXP3 fluor=0.21;CCRF autofluor=1.61
COc1ccc(-c2[nH]nc3c2C(c2ccc(OC(=O)N4CCOCC4)cc2)C(C#N)=C(N)O3)cc1 (configuration not stated),52.2*,38.0,44.3*,45.3*,0.1,0.0,
O=C(O[C@@H]1Cc2c(O)cc(O)cc2O[C@@H]1c1cc(O)c(O)c(O)c1)c1cc(O)c(O)c(O)c1,56.5*,55.6,47.9*,31.7*,nt,-2.8,
CC1CN(C(=O)N2CCCCC2)CCN1C(=O)N1CCCCC1 (configuration not stated),100.7,98.0,98.9,97.2,0.3,0.8,
CN1C(=O)C2(Nc3ccccc3-c3nc4ccccc4n32)c2ccccc21 (configuration not stated),99.5,98.8,96.6,100.8,2.0,2.3,
CC(C)NC(=O)NC(=O)COC(=O)c1cc[n+]([O-])cc1,99.8,95.6,96.8,?,-0.1,6.8,
COc1cc2c(cc1NC(=O)COC(=O)C(CCSC)NC(=O)c1ccccc1Cl)oc1ccccc12 (configuration not stated),99.7,102.7,100.8,100.6,-0.1,2.5,
O=C(CC1SC(=NCC2CCCO2)NC1=O)Nc1cc([N+](=O)[O-])ccc1Cl (configuration not stated),97.5,94.7,95.1,?,0.9,11.8,
